Measured values from ChEMBL document CHEMBL1129448, “Neurosteroid analogues. 4. The effect of methyl substitution at the C-5 and C-10 positions of neurosteroids on electrophysiological activity at GABAA receptors” (1996).

Columns and labels:
Rattus norvegicus [1] = organism: Rattus norvegicus; test: Compound was evaluated at 10 uM for its ability to initiate (gate) a current in the absence of GABA in cultured postnatal rat hippocampal neurons; type: functional; set-up: unit not given here
Outline: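 Whole-cell voltage clamp of cultured postnatal rat hippocampal neurons at -60 mV. Compound at 10 µM was applied without GABA by pressure ejection (500 ms, 10-20 psi) from a pipet within 5 µm. CsCl-based pipet solution, pH 7.3. DMSO final <0.2%. Peak directly gated current is expressed relative to the same cell's response to 2 µM GABA alone. Mean ± SEM, N cells.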

Rattus norvegicus [2] = organism: Rattus norvegicus; test: Compound was evaluated at 10 uM GABA-mediated current in cultured postnatal rat hippocampal neurons; type: functional
Outline: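 Whole-cell voltage clamp of cultured postnatal rat hippocampal neurons held at -60 mV. Compound at 10 µM was co-applied with 2 µM GABA by pressure ejection (500 ms jet, 10-20 psi) from a pipet within 5 µm of the cell. Pipet solution was CsCl-based, pH 7.3. DMSO final <0.2%. Current is given as % of 2 µM GABA alone (100% = no change). Mean ± SEM, N cells.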

Structure (SMILES)	Gated current (Rattus norvegicus [1])	Potentation (Rattus norvegicus [2])
C[C@]12CC[C@H]3[C@@H](CC[C@@H]4C[C@H](O)CC[C@@H]43)[C@@H]1CC[C@@H]2C#N	41	1823
CC(=O)[C@H]1CC[C@H]2[C@@H]3CC[C@@H]4C[C@H](O)CC[C@]4(C)[C@H]3CC[C@]12C [ELTANOLONE]	49	1023
C[C@]12CC[C@H]3[C@@H](CCC4C[C@H](O)CC[C@@H]43)[C@@H]1CC[C@@H]2C#N (stereo partly drawn)	42	1721
C[C@]12CC[C@@H](O)C[C@H]1CC[C@@H]1[C@@H]2CC[C@]2(C)[C@@H](C#N)CC[C@@H]12	68	1297
CC(=O)[C@H]1CC[C@H]2[C@@H]3CC[C@]4(C)C[C@H](O)CC[C@]4(C)[C@H]3CC[C@]12C	24	498
C[C@]12CC[C@@H]3[C@H](CC[C@]4(C)[C@@H](C#N)CC[C@@H]34)[C@H]1CC[C@@H](O)C2	28	452
CC(=O)[C@H]1CC[C@H]2[C@@H]3CCC4(C)C[C@H](O)CC[C@]4(C)[C@H]3CC[C@]12C (stereo partly drawn)	3	294
CC(=O)[C@H]1CC[C@H]2[C@@H]3CCC4(C)C[C@H](O)CC[C@@H]4[C@H]3CC[C@]12C (stereo partly drawn)	0	110
CC(=O)[C@H]1CC[C@H]2[C@@H]3CCC4C[C@H](O)CC[C@@H]4[C@H]3CC[C@]12C (stereo partly drawn)	46	926
CC(=O)[C@H]1CC[C@H]2[C@@H]3CC[C@@H]4C[C@H](O)CC[C@@H]4[C@H]3CC[C@]12C	110	754
C[C@]12CC[C@@H](O)C[C@@H]1CC[C@@H]1[C@@H]2CC[C@]2(C)[C@@H](C#N)CC[C@@H]12	32	1829
CC12CC[C@@H]3[C@H](CC[C@]4(C)[C@@H](C#N)CC[C@@H]34)[C@H]1CC[C@@H](O)C2 (stereo partly drawn)	0	92
CC(=O)[C@H]1CC[C@H]2[C@@H]3CC[C@H]4C[C@H](O)CC[C@]4(C)[C@H]3CC[C@]12C [BREXANOLONE]	26	1111
CC(=O)[C@H]1CC[C@H]2[C@@H]3CC[C@]4(C)C[C@H](O)CC[C@@H]4[C@H]3CC[C@]12C	12	652
